NadD inh: inhibitors of S. aureus NadD, primary screen, biochemical, colorimetric, uHTS | inhibition, % at 20 µM | Nicotinate-nucleotide adenylyltransferase NadD (Staphylococcus aureus N315) | 360,000 tested, 0.78% active | AID 602399, 2012 | purified NadD enzyme, colorimetric absorbance read-out; in the data active means inhibition above about 26%
Myeloid diff MLP: induction of myeloid progenitor differentiation, primary screen, cell-based, flow cytometry, MLPCN library. ER-HoxA9 myeloid progenitors, lysozyme-GFP differentiation. calls only at 10 µM. 360,000 tested, 1% active;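 active means normalized GFP-positive differentiation at or above the plate's own cutoff, the solvent-only control mean plus 3 SD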;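 further: cells exposed to compound for four days before flow analysis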
PP5 primary: PP5 phosphatase inhibitors, primary screen, biochemical, fluorescence | Serine/threonine-protein phosphatase 5 (Homo sapiens), P53041 | inhibition, % at 6.7 µM | 320,000 tested, 0.18% active | purified PP5c, OMFP substrate fluorescence | AID 1987, 2009;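 active means inhibition above the campaign's mean inhibition across all tested compounds plus 3 SD, cut at about 9.5% in these data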;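 further: 0% = DMSO only and 100% = 100 µM cantharidin control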
PP1 counter: PP1-alpha phosphatase inhibitors, primary screen, counter-screen for PP5 inhibitor project, biochemical, fluorescence, OMFP substrate, single point; Serine/threonine-protein phosphatase PP1-alpha catalytic subunit (Homo sapiens), P62136; purified PP1alpha; inhibition, % at 6.7 µM; 320,000 tested, 0.9% active; AID 2235, 2010;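 active means inhibition above the mean inhibition of all tested compounds plus 3 SD, computed separately for each screening campaign, cut at about 15% in these data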
Target sequence (P62136 whole entry, looked up): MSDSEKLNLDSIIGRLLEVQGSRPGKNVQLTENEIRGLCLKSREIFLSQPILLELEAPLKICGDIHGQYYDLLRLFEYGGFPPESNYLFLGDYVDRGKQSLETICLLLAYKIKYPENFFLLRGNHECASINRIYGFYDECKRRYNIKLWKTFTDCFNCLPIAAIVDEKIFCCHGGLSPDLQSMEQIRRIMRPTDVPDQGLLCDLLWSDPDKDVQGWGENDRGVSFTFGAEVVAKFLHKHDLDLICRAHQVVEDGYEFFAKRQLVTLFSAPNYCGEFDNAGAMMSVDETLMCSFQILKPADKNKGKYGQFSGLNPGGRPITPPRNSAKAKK
core dimer inh: inhibitors of HCV core protein dimerization, primary screen, biochemical, TR-FRET, high-throughput; TR-FRET GST/Flag-core106 dimerization, 1536-well; AID 1899, 2009; 300,000 tested, 0.33% active; inhibition, % at 5 µM;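 active means inhibition above the mean of all tested compounds plus 3 SD, set per screening campaign, cut at about 45% in these data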
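System – GST-tagged and Flag-tagged HCV core protein residues 1-106 · Repeats – one well for each compound · Technique – TR-FRET 671 and 617 nm emission · Doses – one concentration, 5 µM, in 0.5% DMSO · Times – 4 h, 22.5 °C incubation · Also added – Eu donor and XL665 acceptor anti-tag antibodies · Measure – percent inhibition of core106 dimerization signal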
CTSL1 counter: Fasciola hepatica cathepsin L1 inhibitors, primary screen, counter-screen for PFM18AAP inhibitor project, biochemical, QFRET, fluorogenic peptide substrate; recombinant F. hepatica cathepsin L1, Z-Leu-Arg-MCA fluorescence; inhibition, % at 5.96 µM; 300,000 tested, 0.49% active;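 active means inhibition above the mean of all tested compounds plus 3 SD, set per screening campaign, cut at about 17% in these data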;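 further: 0% = plate median of test compound wells and 100% = 1 µM Z-Phe-Ala-diazomethylketone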
Myeloid diff: inducers of myeloid progenitor differentiation, confirmation, cell-based, GFP/Mac1 flow cytometry, cherry pick 01; shares compounds with Myeloid diff MLP; ER-HoxA9 myeloid progenitors, GFP/Mac1 double-positive flow; calls only; 2,300 tested, 2% active; AID 651706, 2012;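 active means share of green or green-and-red cells above 9 and 9% in run 1 or 4 and 3% in run 2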
GFP autofluor: flagged as fluorescent in myeloid differentiation counter-screen; shares compounds with Myeloid diff MLP; ER-HoxA9 myeloid progenitors, no estrogen, GFP autofluorescence flow cytometry; vehicle wells 0%, positive control 100%; fluorescence response, % (concentration not given with the values); 2,300 tested, 7.4% active; AID 651707;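 active means over 5% cells positive for green fluorescent reporter, or over 2% positive for both it and APC stain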;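 further: range taken on the double positive population between DMSO and positive control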
The depositor's hits bear a star; i = inactive; . = no result given; + = active, no number. Rows were chosen to be rich in hits. Some 3.1% of all compounds tested hit in one or more screens of this group.

SMILES	NadD inh	Myeloid diff MLP	PP5 primary	PP1 counter	core dimer inh	CTSL1 counter	Myeloid diff	GFP autofluor
CCOC(=O)C1CCCN(c2ccc([N+](=O)[O-])c3nonc23)C1 (stereo unspecified)	-2.2	+	.	.	.	.	i	58.1*
C=C1C2[C@H](OC(C)=O)[C@@H]3CC(=O)[C@]4(C)OC[C@@]3(C)[C@@]4(O)[C@@H](OC(C)=O)[C@H](OC(C)=O)[C@@]2(COC(=O)c2ccccc2)[C@@H](OC(C)=O)C[C@@H]1O (stereo partly specified)	-1.0	i	-0.8	1.9	0.3	-1.1	i	1.4
Cc1ccc(-n2c(O)c(/C=C/C=Nc3ccccc3)c(=O)[nH]c2=O)cc1	-0.6	i	-2.9	-2.5	-5.0	9.2	i	4.8
Cn1cccc1/C=C1\C(=O)NC(=O)N(CCC2=CCCCC2)C1=O	-1.5	i	.	.	.	.	.	.
CCOC(=O)[C@]12Cc3cc(OC)ccc3[C@H]1N(Cc1ccccc1)C(=O)c1ccccc12	-16.5	i	.	.	.	.	.	.
COc1cccc2c1N=C1CCCC3CN(C(C)=O)CCC123 (stereo unspecified)	-0.5	i	.	.	.	.	.	.
O=c1[nH]c2ccccc2n1C1CCN(Cc2ccc(-c3nc4ccc(F)cc4nc3-c3ccccc3)cc2)CC1	17.5	+	.	.	.	.	i	1.4
O=c1[nH]c(=O)n(-c2ccccc2)c(O)c1/C=C/C=Nc1ccccc1	-5.9	i	1.3	0.0	-7.9	4.1	.	.
Cc1cc(C)cc(N2C(=O)NC(=O)/C(=C\c3cccn3-c3ccc(Cl)cc3)C2=O)c1	25.2	i	2.6	-0.8	11.2	1.4	i	0.0
O=C(CCC(=O)N1CC2C[C@@H](C1)Cn1c2cccc1=O)NCCc1ccccc1F	-1.1	i	4.4	-3.0	-7.3	-3.5	i	0.3
CN(C)c1ccc(/C=C2/C(=O)NC(=O)N(Cc3ccco3)C2=O)cc1	11.9	i	3.2	-1.8	4.4	3.3	.	.
O=C1NC(=O)N(CCC2=CCCCC2)C(=O)/C1=C\c1cccs1	26.5	i	2.8	3.4	9.7	-3.5	i	1.2
CCC(CC)NCc1c[nH]c2ccccc12	-5.5	+	0.7	3.0	0.9	-1.5	i	0.0
CCCCCN1C(=O)c2ccccc2[C@@]2(C(=O)OCC)Cc3cc(OC)ccc3[C@@H]12	-5.2	+	.	.	.	.	i	0.0
COC(=O)C1=C(c2ccccc2OCc2ccccc2)C[C@@H]2CC[C@H]1N2C(=O)NCc1ccc([N+](=O)[O-])cc1	-2.6	i	2.3	6.4	.	.	.	.
COc1ccc(CN2CCN(C(=O)Cc3ccccc3)CC2)c(OC)c1	-8.0	i	1.6	3.6	-12.5	1.9	.	.
CCCC1(CCO)C(=O)NC(=S)NC1=O	3.6	i	.	.	.	.	.	.
Cc1ccc(CN2C3CCCC2CC(NC(=O)Nc2cccc(F)c2)C3)cc1 (stereo unspecified)	-2.3	i	-2.3	-5.0	-3.8	-1.3	.	.
COc1ccc(OC(=O)N(C)C[C@@H]2OCc3cnnn3CCCC(=O)N([C@@H](C)CO)C[C@@H]2C)cc1	-2.1	i	.	.	.	.	i	0.4
O=c1[nH]c(=O)n(C2CCCCC2)c(O)c1/C=C/C=Nc1ccccc1	4.8	+	0.5	1.3	2.0	3.6	i	7.5*
COC(=O)C1=C(c2ccccc2OCc2ccccc2)C[C@@H]2CC[C@H]1N2C(=O)NCCCOC(C)C	-0.2	i	4.2	0.7	.	.	.	.
CCOC(=O)c1cccc([P+](=O)O)c1	3.1	i	1.5	-0.3	0.6	1.3	.	.
O=C(NCC(c1cccnc1)N1CCN(c2ccc(F)cc2)CC1)Oc1ccccc1 (stereo unspecified)	-4.8	i	-0.1	-2.7	-0.5	-2.6	i	1.8
O=C1NC(=O)N(Cc2ccc(F)cc2)C(=O)/C1=C\c1ccc(N2CCCC2)cc1	33.5*	+	2.1	2.1	40.5	4.5	i	0.0
Nc1ccccc1C(=O)OCCc1ccccc1	1.0	i	2.1	1.4	.	.	.	.
SMILES	NadD inh	Myeloid diff MLP	PP5 primary	PP1 counter	core dimer inh	CTSL1 counter	Myeloid diff	GFP autofluor
COc1ccc(CN2CCN(Cc3ccccc3)CC2)c(OC)c1	-2.9	i	4.0	2.8	3.1	-1.8	i	0.4
O=C(Nc1cccc(OC(=O)N2CCCCC2)c1)N1CCCCC1	2.6	i	-0.1	-1.6	-2.4	-1.3	i	0.0
Cc1ccc(C(=O)Nc2ccc(Cl)cc2C(=O)c2ccccc2)cc1	-3.7	i	1.2	2.7	-8.0	0.0	i	5.1*
CCOC(=O)[C@]12Cc3ccccc3[C@H]1N(CCC(=O)OC)C(=O)c1ccccc12	0.6	+	.	.	.	.	i	0.0
Cc1cc(Cc2c(O)[nH]c(=S)[nH]c2=O)ccc1OC(C)C	-1.7	i	-0.1	0.7	-0.3	1.7	.	.
CC(=O)N[C@@H]1CC[C@@]2(O)[C@H]3Cc4ccc(O)c5c4[C@@]2(CCN3CC2CC2)[C@@H]1O5	0.5	.	.	.	.	.	.	.
CCN(CC)c1ccc(N=Cc2c(O)n(-c3ccccc3C)c(=O)[nH]c2=O)cc1	-0.4	i	2.7	1.5	9.6	-3.2	.	.
COc1ccc(-n2c(O)c(/C=C/C=Nc3ccccc3)c(=O)[nH]c2=O)cc1	-4.4	i	-1.4	-1.9	-8.0	-0.8	i	97.2*

High-throughput results (PubChem)
